In brackets after ≈: the same amount, converted by molar mass.
Tests used:
[1] = biological target: T1, Cytochrome P450 1A2 (Homo sapiens, UniProt P05177); test: Inhibition of human CYP1A2 by fluorescence assay; format: ADME
T1 sequence (P05177 whole entry): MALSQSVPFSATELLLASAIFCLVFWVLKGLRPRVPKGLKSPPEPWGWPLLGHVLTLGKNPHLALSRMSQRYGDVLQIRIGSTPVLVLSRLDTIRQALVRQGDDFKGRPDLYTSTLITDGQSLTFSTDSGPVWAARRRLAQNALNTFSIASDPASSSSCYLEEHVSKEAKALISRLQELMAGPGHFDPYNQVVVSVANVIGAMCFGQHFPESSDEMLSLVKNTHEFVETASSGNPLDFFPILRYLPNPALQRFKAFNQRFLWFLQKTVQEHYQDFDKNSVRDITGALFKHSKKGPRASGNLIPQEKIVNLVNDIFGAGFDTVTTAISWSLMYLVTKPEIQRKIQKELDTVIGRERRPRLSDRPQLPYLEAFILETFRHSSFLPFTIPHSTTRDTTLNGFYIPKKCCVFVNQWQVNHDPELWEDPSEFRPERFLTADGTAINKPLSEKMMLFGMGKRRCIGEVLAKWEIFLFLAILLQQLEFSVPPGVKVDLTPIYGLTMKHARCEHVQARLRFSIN
How it was run: (§1)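 Recombinant human CYP bactosomes (0.1 mg/mL) in 50 mM potassium phosphate pH 7.4, preincubated 10 min at 37 °C with test compound (0.1-10 μM, 7 concentrations) and fluorogenic substrate. Substrates: ethoxyresorufin 0.5 μM (1A2), FCA 50 μM (2C9), BMC 10 μM (2C19), MMC 10 μM (2D6), DEF 1 μM or 7-BQ 25 μM (3A4). Reaction started with NADPH regenerating system; metabolite formation read over 10 min. IC50 from percent of control rate; miconazole control; triplicate.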

[2] = biological target: T2, Glutamate receptor 2 (Homo sapiens, UniProt P42262); test: Allosteric modulation of human recombinant GluA2 receptor flip isoform expressed in HEK293 cells assessed as potentiation of glutamate-induced calcium influx by Fluo-4/FLIPR method; format: cell-based
T2 sequence (P42262 whole entry, canonical isoform): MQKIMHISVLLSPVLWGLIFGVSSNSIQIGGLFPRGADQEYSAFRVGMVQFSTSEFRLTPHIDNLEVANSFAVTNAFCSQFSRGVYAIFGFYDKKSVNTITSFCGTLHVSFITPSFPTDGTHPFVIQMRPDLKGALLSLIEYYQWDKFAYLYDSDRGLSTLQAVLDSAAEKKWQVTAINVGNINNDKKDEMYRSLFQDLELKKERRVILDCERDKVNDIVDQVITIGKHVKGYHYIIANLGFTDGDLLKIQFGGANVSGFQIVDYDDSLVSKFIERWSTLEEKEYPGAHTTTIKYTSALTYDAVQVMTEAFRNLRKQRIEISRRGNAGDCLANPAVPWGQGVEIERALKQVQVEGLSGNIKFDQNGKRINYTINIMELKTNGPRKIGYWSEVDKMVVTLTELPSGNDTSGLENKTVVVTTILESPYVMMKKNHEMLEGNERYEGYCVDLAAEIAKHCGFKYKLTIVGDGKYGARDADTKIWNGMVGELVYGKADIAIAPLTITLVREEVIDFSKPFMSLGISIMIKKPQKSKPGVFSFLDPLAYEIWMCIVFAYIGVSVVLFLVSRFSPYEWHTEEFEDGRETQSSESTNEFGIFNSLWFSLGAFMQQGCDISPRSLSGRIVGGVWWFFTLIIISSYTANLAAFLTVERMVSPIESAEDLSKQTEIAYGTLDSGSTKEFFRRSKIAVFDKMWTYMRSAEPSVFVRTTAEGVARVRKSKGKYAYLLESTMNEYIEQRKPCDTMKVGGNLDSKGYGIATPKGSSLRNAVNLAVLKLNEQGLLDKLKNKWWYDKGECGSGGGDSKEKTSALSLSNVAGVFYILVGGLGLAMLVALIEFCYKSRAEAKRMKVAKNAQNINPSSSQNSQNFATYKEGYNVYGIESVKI
How it was run: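 Stable GluA2 flip (unedited) cell line grown in DMEM/F12 with 10% FBS and seeded to confluence 2-3 days before use. Cells washed in HEPES buffer (pH 7.3) and loaded with 2 μM Fluo-4 AM for 60 min at room temperature. On FLIPR, compound was added 5 min before 100 μM glutamate. pEC50 and asymptotic maximum are relative to the maximal response to cyclothiazide, n ≥ 3.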

[3] = biological target: T2, Glutamate receptor 2; test: Allosteric modulation of human recombinant GluA2 receptor flip isoform expressed in HEK293 cells assessed as potentiation of glutamate-induced calcium influx by Fluo-4/FLIPR method relative to cyclothiazide; format: cell-based
How it was run: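 Stable GluA2 flip (unedited) cells seeded to confluence 2-3 days before assay; washed in HEPES buffer (145 NaCl, 5 KCl, 2 CaCl2, 1 MgCl2, 5.5 glucose, pH 7.3), loaded with 2 μM Fluo4-AM 60 min at room temperature. FLIPR dual addition: compound 5 min before 100 μM glutamate; fluorescence rise expressed against maximal cyclothiazide response, fitted pEC50 and Asym max; n ≥ 3.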

[4] = Kinetic solubility of the compound in phosphate buffered saline of pH 7.4; format: physicochemical
How it was run: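 Kinetic solubility: 10 mM DMSO stock, 5 μL diluted to 100 μL with pH 7.4 phosphate-buffered saline, equilibrated 1 h at room temperature, filtered, filtrate quantified by calibrated flow-injection chemiluminescent nitrogen detection.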

[5] = Distribution coefficient, log D of the compound; format: physicochemical; settings: octanol/water
[6] = biological target: Cytochrome P450 2D6 (Homo sapiens, UniProt P10635); test: Inhibition of human CYP2D6 by fluorescence assay; format: ADME; how it was run: as §1
Cytochrome P450 2D6, sequence (P10635 whole entry): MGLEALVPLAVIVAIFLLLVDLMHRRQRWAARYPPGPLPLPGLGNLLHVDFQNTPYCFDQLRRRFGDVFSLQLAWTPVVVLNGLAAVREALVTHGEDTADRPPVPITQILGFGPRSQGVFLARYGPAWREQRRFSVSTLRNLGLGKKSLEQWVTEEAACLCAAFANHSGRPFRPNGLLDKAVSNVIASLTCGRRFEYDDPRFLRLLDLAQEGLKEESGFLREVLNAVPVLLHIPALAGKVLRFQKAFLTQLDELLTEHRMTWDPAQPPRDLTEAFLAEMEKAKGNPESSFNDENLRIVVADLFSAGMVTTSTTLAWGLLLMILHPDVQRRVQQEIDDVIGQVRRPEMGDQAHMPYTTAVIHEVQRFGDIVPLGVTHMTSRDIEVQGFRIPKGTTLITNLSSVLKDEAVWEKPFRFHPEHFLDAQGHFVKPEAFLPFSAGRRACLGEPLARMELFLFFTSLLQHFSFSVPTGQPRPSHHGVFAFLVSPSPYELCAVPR

[7] = biological target: Cytochrome P450 2C9 (Homo sapiens, UniProt P11712); test: Inhibition of human CYP2C9 by fluorescence assay; format: ADME; how it was run: as §1
Cytochrome P450 2C9, sequence (P11712 whole entry): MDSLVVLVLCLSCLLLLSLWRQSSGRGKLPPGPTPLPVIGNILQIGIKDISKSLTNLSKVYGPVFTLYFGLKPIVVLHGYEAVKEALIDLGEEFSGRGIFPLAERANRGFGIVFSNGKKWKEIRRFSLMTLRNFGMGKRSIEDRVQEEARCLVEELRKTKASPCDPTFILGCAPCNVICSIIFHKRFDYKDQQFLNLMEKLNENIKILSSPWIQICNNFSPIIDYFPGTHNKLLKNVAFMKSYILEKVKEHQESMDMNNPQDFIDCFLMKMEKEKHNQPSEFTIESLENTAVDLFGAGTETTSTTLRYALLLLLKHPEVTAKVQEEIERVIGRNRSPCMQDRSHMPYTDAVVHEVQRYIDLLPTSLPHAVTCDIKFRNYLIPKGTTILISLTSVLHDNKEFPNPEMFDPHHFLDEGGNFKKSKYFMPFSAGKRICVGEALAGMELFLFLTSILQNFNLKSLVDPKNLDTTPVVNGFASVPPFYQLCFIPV

[8] = Cmax in rat at 3 mg/kg, po; format: ADME, organism-based; set-up: dose 3 mg/kg, route oral; settings: in vivo
[9] = Clearance in rat at 3 mg/kg, po; format: ADME, organism-based; set-up: dose 3 mg/kg, route oral; settings: in vivo
How it was run: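 Rats dosed orally at 3 mg/kg; blood sampled via the hepatic portal vein and heart. Estimated clearance derived from in vivo hepatic extraction, taking rat liver blood flow as 85 (mL/min)/kg.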

[10] = Plasma protein binding in rat at 3 mg/kg, po; format: ADME, organism-based; set-up: dose 3 mg/kg, route oral; settings: read-out: PPB (converted)
[11] = AUC ( 0 to t) in rat at 3 mg/kg, po; format: ADME, organism-based, Plasma; set-up: dose 3 mg/kg, route oral; settings: plasma
[12] = tested on: Brain; test: Brain tissue binding in rat at 3 mg/kg, po; format: ADME, organism-based; set-up: dose 3 mg/kg, route oral; settings: in vivo
[13] = in vivo; settings: rat, po, 3 mg/kg
[14] = Apparent permeability of the compound; format: ADME; settings: not told
How it was run: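 Artificial membrane permeability: donor holds 10 mM sample in pH 7.05 phosphate buffer with 0.5% hydroxypropylcyclodextrin. Membrane is 1.8% phosphatidylcholine and 1% cholesterol in decane. Donor and acceptor concentrations measured by LCMS after 3 h at room temperature; permeability expressed in nm/s.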

[15] = biological target: Cytochrome P450 2C19 (Homo sapiens, UniProt P33261); test: Inhibition of human CYP2C19 by fluorescence assay; format: ADME; how it was run: as §1
Cytochrome P450 2C19, sequence (P33261 whole entry): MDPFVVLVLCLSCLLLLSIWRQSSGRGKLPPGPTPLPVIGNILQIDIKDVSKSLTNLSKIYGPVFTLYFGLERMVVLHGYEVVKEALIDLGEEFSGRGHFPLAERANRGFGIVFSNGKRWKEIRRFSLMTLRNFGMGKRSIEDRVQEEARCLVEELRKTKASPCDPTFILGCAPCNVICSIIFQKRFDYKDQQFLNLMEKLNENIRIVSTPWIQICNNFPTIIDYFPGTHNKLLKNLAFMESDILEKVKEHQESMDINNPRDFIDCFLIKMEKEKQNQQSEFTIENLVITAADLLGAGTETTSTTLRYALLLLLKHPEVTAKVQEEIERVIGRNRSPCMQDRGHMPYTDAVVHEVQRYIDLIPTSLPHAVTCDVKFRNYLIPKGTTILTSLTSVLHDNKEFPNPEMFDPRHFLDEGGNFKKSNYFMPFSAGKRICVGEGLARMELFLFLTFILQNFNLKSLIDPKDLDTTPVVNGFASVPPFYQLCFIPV

SMILES	IC50 [1] [µM]	EC50 [2] [µM]	Activity [3] [%]	solubility kinetic [4] [µg/mL]	logD [5]	IC50 [6] [µM]	IC50 [7] [µM]	Cmax [8] [ng/mL]	CL/F [9] [mL/min/kg]	fraction unbound [10]	AUC(0-t) [11] [ng·h/mL]	Brain tissue binding (% bound) [12] [%]	Kp ([13]; brain and blood)	Kp ([13]; brain)	Papp [14] [×10⁻⁶ cm/s]	IC50 [15] [µM]
CS(=O)(=O)c1ccc(-n2nc(C(F)(F)F)c3c2CCCC3)cc1	4	31.6	83	13 (≈ 37.8 µM)	3.4	6	–	–	–	–	–	–	–	–	–	–
O=C(c1ccc(-n2nc(C(F)(F)F)c3c2CCCC3)cc1)N1CCCCC1	–	> 100	100	16 (≈ 42.4 µM)	1.6	–	–	–	–	–	–	–	–	–	–	–
CC(C(=O)N1CCCC1)c1ccc(-n2nc(C(F)(F)F)c3c2CCCC3)cc1 (stereo not given)	6	25.1	81	59 (≈ 151 µM)	2.3	–	1	–	–	–	–	–	–	–	–	–
CC(=O)c1ccc(-n2nc(C(F)(F)F)c3c2CCCC3)cc1	0.1	31.6	94	13 (≈ 42.2 µM)	3	–	4	–	–	–	–	–	–	–	–	–
CN(C)S(=O)(=O)c1ccc(-n2nc(C(F)(F)F)c3c2CCCC3)cc1	–	20	63	5 (≈ 13.4 µM)	3.1	–	2	–	–	–	–	–	–	–	–	–
CN(CCc1ccccc1)C(=O)c1ccc(-n2nc(C(F)(F)F)c3c2CCCC3)cc1	–	39.8	84	57 (≈ 133 µM)	3	–	1	–	–	–	–	–	–	–	–	3

Continued, values first:

IC50 [1] [µM]	EC50 [2] [µM]	Activity [3] [%]	solubility kinetic [4] [µg/mL]	logD [5]	IC50 [6] [µM]	IC50 [7] [µM]	Cmax [8] [ng/mL]	CL/F [9] [mL/min/kg]	fraction unbound [10]	AUC(0-t) [11] [ng·h/mL]	Brain tissue binding (% bound) [12] [%]	Kp ([13]; brain and blood)	Kp ([13]; brain)	Papp [14] [×10⁻⁶ cm/s]	IC50 [15] [µM]	SMILES
3.5	2.51	98	62 (≈ 176 µM)	3.6	–	8	–	–	–	–	–	–	–	–	–	CCC(=O)NCc1ccc(-n2nc(C(F)(F)F)c3c2CCCC3)cc1
–	3.16	82	77 (≈ 204 µM)	3.3	–	3	95	55	0.004	166	98.1	0.9	–	–	–	O=C(Cc1ccc(-n2nc(C(F)(F)F)c3c2CCCC3)cc1)N1CCCC1
1	1	132	110 (≈ 303 µM)	2.4	–	5	121	54	0.016	231	99.4	–	1.4	–	–	O=C1CCCN1Cc1ccc(-n2nc(C(F)(F)F)c3c2CCCC3)cc1
–	2	107	118 (≈ 336 µM)	2.3	–	7	260	47	0.022	262	98.8	2.8	–	–	–	CN(C)C(=O)Cc1ccc(-n2nc(C(F)(F)F)c3c2CCCC3)cc1
2	1	112	88 (≈ 231 µM)	3.3	–	9	167	47	0.011	331	–	–	1.3	42	–	O=C1CCCN1Cc1ccc(-n2nc(C(F)(F)F)c3c2CCCC3)cc1F
–	2	94	–	1.3	–	–	–	–	–	–	–	–	–	–	–	CC(=O)N(C)Cc1ccc(-n2nc(C(F)(F)F)c3c2CCCC3)cc1
–	20	94	124 (≈ 300 µM)	3.4	–	4	–	–	–	–	–	–	–	–	–	O=C(N1CCCC1)C(F)(F)c1ccc(-n2nc(C(F)(F)F)c3c2CCCC3)cc1
–	1.26	79	41 (≈ 104 µM)	3.7	–	7	111	55	0.002	248	99.4	0.3	–	–	–	O=C(Cc1ccc(-n2nc(C(F)(F)F)c3c2CCCC3)cc1F)N1CCCC1
–	15.8	86	65 (≈ 171 µM)	3.2	8	6	–	–	–	–	–	–	–	–	–	CCCCN(C)C(=O)c1ccc(-n2nc(C(F)(F)F)c3c2CCCC3)cc1

From ChEMBL document CHEMBL1649062, “Integration of lead optimization with crystallography for a membrane-bound ion channel target: discovery of a new class of AMPA receptor positive allosteric modulators” (J Med Chem, 2011)
